For experiment [1], the system named is MM1.S. Kind of experiment: Synergistic activity against human MM.1S cells assessed as combination index […] in presence of 2.5 uM GSK126 […] at 0.5 uM incubated for 48 hrs by MTT assay. The format is functional. Put shortly:
(§1)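 Cells were exposed to the EZH2/EZH1 inhibitor (UNC1999 or GSK126) for 72 h in total, with the Akt inhibitor added for the last 48 h. Viability was read by MTS assay relative to untreated control cells, in triplicate. The combination index for each dose pair came from isobologram analysis.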

Experiment [2] has as its system MM1.S. Kind of experiment: Downregulation of phospho-Rb protein expression in human MM1.S cells incubated at 0.3 to 3 micromol/L for 48 hrs by Western blot analysis. The format is functional, cell-based. The conditions noted are these: dose 0.3-3 µmol/L. Put shortly: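 MM.1S and H929 cells given TAS-117 at the indicated doses for 48 h. Protein levels assessed by immunoblot.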
A general note: In western blotting, separated proteins are transferred to a membrane and probed.

For experiment [3], the system named is NCI-H929. Briefly: Upregulation of CDKN1B mRNA expression in human NCI-H929 cells at 1 micromol/L after 24 hrs by qRT-PCR analysis. Format: functional, cell-based. Particulars: dose 1.0 µmol/L. Put shortly:
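Cells were exposed to 1 μmol/L TAS-117 for 24 h. mRNA of FOXO3, FOXO4, BIM and CDKN1B was measured by qRT-PCR in H929 cells. Fold change is relative to the untreated control after normalization to GAPDH. Data are SD of triplicates.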
(Quantitative PCR measures a nucleic acid by following its amplification.)

For experiment [4], the system named is MM1.S. Kind of experiment: Synergistic activity against human MM.1S cells assessed as combination index […] in presence of 2.5 uM UNC1999 […] at 0.5 uM incubated for 48 hrs by […]. Format: functional. The essentials: as §1
For experiment [5], the system named is NCI-H929. Kind of experiment: Cytotoxicity against human NCI-H929 cells transduced with EZH1 assessed as enhanced sensitivity at 0.156 to 2.5 micromol/L 48 hrs by MTS assay. The conditions noted are these: dose 0.156-2.5 µmol/L. Format: functional, cell-based. Put shortly:
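MM.1S or H929 cells transduced with lentiviral shRNA against EZH1 or against luciferase (shLuc control), then given TAS-117 at the indicated doses for 48 h. Viability by MTS relative to untreated control; mean ± SD of triplicates; compared with shLuc.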
In general terms: Tetrazolium dyes change colour on reduction, which living cells bring about.

Experiment [6] relates to OPM-2/BTZ. Kind of experiment: Synergistic activity against human OPM-2/BTZ cells assessed as combination index preincubated in presence of 2.5 uM UNC1999 for 72 hrs followed by compound addition at 2 uM incubated for 48 hrs by MTT assay. The format is functional.
The subject of experiment [7] is OPM-2. Kind of experiment: Synergistic activity against human OPM-2 cells assessed as combination index preincubated in presence of 1.25 uM GSK126 for 72 hrs followed by compound addition at 2.5 uM incubated for 48 hrs by MTT assay. Format: functional.

SMILES strings stand for the structures. Calls of active or inactive are those of the source. No cut-off for these calls is given here.

Turning to `C[C@]1(O)C[C@@](N)(c2ccc(-c3nc4n(c3-c3ccccc3)COc3ccncc3-4)cc2)C1` [PIFUSERTIB], the CI in experiment [1] came out at 0.619; in experiment [4], 0.277; in experiment [6], 0.483; in experiment [7], 2.465. Further, the result in experiment [2], in experiment [3] and in experiment [5] was Active.

Source of the values: ChEMBL document CHEMBL5647697, “Akt inhibition synergizes with polycomb repressive complex 2 inhibition in the treatment of multiple myeloma” (2019).
